System: HEK-293T
Assay: Multiplex assay against HEK293T
Type: toxicity, cell-based
Conditions: human
Outline: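 Tubulin, mitochondrial-mass and membrane-permeability phenotypes are per cents of healthy-nucleus cells. Cells were gated by CellPathfinder machine learning into Hoechst high-intensity objects or normal cells, normal cells into healthy, pyknosed or fragmented nuclei, and pyknosed cells into mitotic or apoptotic. Before that, live cells stained at seeding with Hoechst33342, BioTracker Green Microtubule Cytoskeleton Dye, MitoTracker Red and Annexin V Alexa Fluor 680 were imaged on a CQ1 microscope at 37°C and 5% CO2 after compound addition.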

[1] = 12 h, 1 µM, compound concentration 1 uM, replicate 1
[2] = 12 h, 1 µM, compound concentration 1 uM, replicate 2
[3] = 12 h, 10 µM, compound concentration 10 uM, replicate 1
[4] = 12 h, 10 µM, compound concentration 10 uM, replicate 2
[5] = 24 h, 1 µM, compound concentration 1 uM, replicate 1
[6] = 24 h, 1 µM, compound concentration 1 uM, replicate 2
[7] = 24 h, 10 µM, compound concentration 10 uM, replicate 1
[8] = 24 h, 10 µM, compound concentration 10 uM, replicate 2
[9] = 48 h, 1 µM, compound concentration 1 uM, replicate 1
[10] = 48 h, 1 µM, compound concentration 1 uM, replicate 2
[11] = 48 h, 10 µM, compound concentration 10 uM, replicate 1
[12] = 48 h, 10 µM, compound concentration 10 uM, replicate 2

## Cc1ccc(OCC(O)C(C)NC(C)C)c2c1CCC2.Cl (stereo not given)
[1]
  Population Apoptotic (%): 34%
  Population Fragmented Nuclei (%): 6%
  Population Healthy Nuclei (%): 81%
  Population Hoechst High Intensity Objects (%): 5%
  Population Membrane Permeable-Phenotype (%): 0%
  Population Mitochondria Different-Phenotype (%): 54%
  Population Mitotic Cells (%): 65%
  Population Normal (%): 94%
  Population Pyknosed Nuclei (%): 12%
  Population Tubulin-Different-Phenotype (%): 40%
  Total Cell Count: 409
[2]
  Population Apoptotic (%): 45%
  Population Fragmented Nuclei (%): 5%
  Population Healthy Nuclei (%): 84%
  Population Mitochondria Different-Phenotype (%): 65%
  Population Mitotic Cells (%): 54%
  Population Pyknosed Nuclei (%): 10%
  Population Tubulin-Different-Phenotype (%): 22%
  Total Cell Count: 360
[3]
  Population Apoptotic (%): 43%
  Population Fragmented Nuclei (%): 7%
  Population Healthy Nuclei (%): 67%
  Population Hoechst High Intensity Objects (%): 3%
  Population Membrane Permeable-Phenotype (%): 0%
  Population Mitochondria Different-Phenotype (%): 66%
  Population Mitotic Cells (%): 56%
  Population Normal (%): 96%
  Population Pyknosed Nuclei (%): 25%
  Population Tubulin-Different-Phenotype (%): 61%
  Total Cell Count: 247
[4]
  Population Fragmented Nuclei (%): 9%
  Population Healthy Nuclei (%): 76%
  Population Hoechst High Intensity Objects (%): 18%
  Population Mitochondria Different-Phenotype (%): 79%
  Population Normal (%): 81%
  Population Pyknosed Nuclei (%): 14%
  Population Tubulin-Different-Phenotype (%): 59%
  Total Cell Count: 323
[5]
  Population Apoptotic (%): 35%
  Population Fragmented Nuclei (%): 6%
  Population Healthy Nuclei (%): 80%
  Population Hoechst High Intensity Objects (%): 3%
  Population Membrane Permeable-Phenotype (%): 0%
  Population Mitochondria Different-Phenotype (%): 38%
  Population Mitotic Cells (%): 64%
  Population Normal (%): 96%
  Population Pyknosed Nuclei (%): 12%
  Population Tubulin-Different-Phenotype (%): 25%
  Total Cell Count: 548
[6]
  Population Apoptotic (%): 28%
  Population Fragmented Nuclei (%): 7%
  Population Healthy Nuclei (%): 83%
  Population Hoechst High Intensity Objects (%): 4%
  Population Mitochondria Different-Phenotype (%): 45%
  Population Mitotic Cells (%): 71%
  Population Normal (%): 95%
  Population Pyknosed Nuclei (%): 9%
  Population Tubulin-Different-Phenotype (%): 17%
  Total Cell Count: 444
[7]
  Population Apoptotic (%): 46%
  Population Fragmented Nuclei (%): 11%
  Population Healthy Nuclei (%): 71%
  Population Hoechst High Intensity Objects (%): 5%
  Population Membrane Permeable-Phenotype (%): 1%
  Population Mitochondria Different-Phenotype (%): 53%
  Population Mitotic Cells (%): 53%
  Population Normal (%): 94%
  Population Pyknosed Nuclei (%): 17%
  Population Tubulin-Different-Phenotype (%): 47%
  Total Cell Count: 334
[8]
  Population Apoptotic (%): 50%
  Population Fragmented Nuclei (%): 9%
  Population Healthy Nuclei (%): 78%
  Population Hoechst High Intensity Objects (%): 11%
  Population Membrane Permeable-Phenotype (%): 0%
  Population Mitochondria Different-Phenotype (%): 60%
  Population Mitotic Cells (%): 50%
  Population Normal (%): 88%
  Population Pyknosed Nuclei (%): 11%
  Total Cell Count: 399
[9]
  Population Apoptotic (%): 24%
  Population Fragmented Nuclei (%): 12%
  Population Healthy Nuclei (%): 79%
  Population Hoechst High Intensity Objects (%): 3%
  Population Membrane Permeable-Phenotype (%): 0%
  Population Mitochondria Different-Phenotype (%): 28%
  Population Mitotic Cells (%): 75%
  Population Normal (%): 96%
  Population Pyknosed Nuclei (%): 8%
  Population Tubulin-Different-Phenotype (%): 14%
  Total Cell Count: 804
[10]
  Population Apoptotic (%): 26%
  Population Fragmented Nuclei (%): 11%
  Population Healthy Nuclei (%): 81%
  Population Hoechst High Intensity Objects (%): 1%
  Population Mitochondria Different-Phenotype (%): 27%
  Population Mitotic Cells (%): 73%
  Population Normal (%): 98%
  Population Pyknosed Nuclei (%): 7%
  Total Cell Count: 660
[11]
  Population Apoptotic (%): 40%
  Population Fragmented Nuclei (%): 10%
  Population Healthy Nuclei (%): 74%
  Population Hoechst High Intensity Objects (%): 5%
  Population Membrane Permeable-Phenotype (%): 0%
  Population Mitochondria Different-Phenotype (%): 48%
  Population Mitotic Cells (%): 59%
  Population Normal (%): 94%
  Population Pyknosed Nuclei (%): 14%
  Population Tubulin-Different-Phenotype (%): 43%
  Total Cell Count: 435
[12]
  Population Apoptotic (%): 34%
  Population Fragmented Nuclei (%): 11%
  Population Healthy Nuclei (%): 80%
  Population Membrane Permeable-Phenotype (%): 1%
  Population Mitochondria Different-Phenotype (%): 39%
  Population Mitotic Cells (%): 66%
  Population Pyknosed Nuclei (%): 8%
  Population Tubulin-Different-Phenotype (%): 41%
  Total Cell Count: 611
